# Test results from ChEMBL document CHEMBL3822431, “Hydroxychalcone inhibitors of Streptococcus mutans glucosyl transferases and biofilms as potential anticaries agents” (Bioorg Med Chem Lett, 2016).
# Activity calls are given as the source filed them. No cut-off for these calls is given here.
# Key:
# [1] = target: T1, Glucosyltransferase-S (Streptococcus mutans serotype c (strain ATCC 700610 / UA159)) (UniProt P49331); assay: Inhibition of Wild-type Streptococcus mutans UA159 glucosyltransferase D at 50 uM by zymography
# T1 sequence (whole entry): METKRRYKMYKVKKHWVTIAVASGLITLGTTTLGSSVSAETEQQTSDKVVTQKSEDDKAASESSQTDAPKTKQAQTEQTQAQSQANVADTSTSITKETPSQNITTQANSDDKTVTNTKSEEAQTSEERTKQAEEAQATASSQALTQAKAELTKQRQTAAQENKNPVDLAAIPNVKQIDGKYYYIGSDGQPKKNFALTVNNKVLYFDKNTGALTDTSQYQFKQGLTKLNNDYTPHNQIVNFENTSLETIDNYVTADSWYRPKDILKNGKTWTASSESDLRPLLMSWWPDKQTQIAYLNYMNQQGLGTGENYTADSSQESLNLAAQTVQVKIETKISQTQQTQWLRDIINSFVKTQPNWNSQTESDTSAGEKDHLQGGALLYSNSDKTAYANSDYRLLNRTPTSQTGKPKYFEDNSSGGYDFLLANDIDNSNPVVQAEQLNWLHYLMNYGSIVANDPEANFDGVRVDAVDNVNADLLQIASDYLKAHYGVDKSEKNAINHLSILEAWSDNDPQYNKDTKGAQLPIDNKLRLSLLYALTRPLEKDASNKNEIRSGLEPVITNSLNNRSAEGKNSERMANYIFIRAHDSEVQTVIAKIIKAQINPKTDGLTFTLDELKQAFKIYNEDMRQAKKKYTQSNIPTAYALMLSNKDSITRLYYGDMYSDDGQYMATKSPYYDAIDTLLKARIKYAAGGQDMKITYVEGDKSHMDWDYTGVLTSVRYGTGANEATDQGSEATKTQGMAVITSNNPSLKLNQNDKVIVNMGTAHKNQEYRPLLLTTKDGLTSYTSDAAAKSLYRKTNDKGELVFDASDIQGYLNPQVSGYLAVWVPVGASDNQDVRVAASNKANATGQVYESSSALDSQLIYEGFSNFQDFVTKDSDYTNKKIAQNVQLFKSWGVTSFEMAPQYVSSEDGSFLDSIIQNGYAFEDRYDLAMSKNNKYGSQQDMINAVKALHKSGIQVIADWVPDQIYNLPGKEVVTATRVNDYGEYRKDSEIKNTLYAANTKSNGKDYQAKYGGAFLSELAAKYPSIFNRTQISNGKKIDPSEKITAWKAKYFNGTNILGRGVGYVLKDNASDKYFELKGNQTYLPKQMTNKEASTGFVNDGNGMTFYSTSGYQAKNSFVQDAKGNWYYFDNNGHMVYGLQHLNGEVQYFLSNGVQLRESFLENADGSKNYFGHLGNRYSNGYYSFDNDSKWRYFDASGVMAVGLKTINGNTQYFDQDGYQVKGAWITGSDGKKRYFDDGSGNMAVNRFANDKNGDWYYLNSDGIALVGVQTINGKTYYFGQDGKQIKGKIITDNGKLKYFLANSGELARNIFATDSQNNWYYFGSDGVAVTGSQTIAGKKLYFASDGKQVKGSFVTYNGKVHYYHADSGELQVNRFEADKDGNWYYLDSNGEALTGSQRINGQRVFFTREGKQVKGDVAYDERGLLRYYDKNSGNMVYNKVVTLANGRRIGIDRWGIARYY
# How it was run: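 Compound (50 µM) added to overnight S. mutans UA159 wild-type cultures; Gtfs concentrated from supernatants, run on duplicate SDS-PAGE; second gel used for zymogram, glucan band intensity taken as Gtf activity.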
# [2] = target: T2, Glucosyltransferase-SI (Streptococcus mutans serotype c (strain ATCC 700610 / UA159)) (UniProt P13470); assay: Inhibition of Wild-type Streptococcus mutans UA159 glucosyltransferase C at 50 uM by coomassie blue staining based SDS-PAGE method
# T2 sequence (whole entry): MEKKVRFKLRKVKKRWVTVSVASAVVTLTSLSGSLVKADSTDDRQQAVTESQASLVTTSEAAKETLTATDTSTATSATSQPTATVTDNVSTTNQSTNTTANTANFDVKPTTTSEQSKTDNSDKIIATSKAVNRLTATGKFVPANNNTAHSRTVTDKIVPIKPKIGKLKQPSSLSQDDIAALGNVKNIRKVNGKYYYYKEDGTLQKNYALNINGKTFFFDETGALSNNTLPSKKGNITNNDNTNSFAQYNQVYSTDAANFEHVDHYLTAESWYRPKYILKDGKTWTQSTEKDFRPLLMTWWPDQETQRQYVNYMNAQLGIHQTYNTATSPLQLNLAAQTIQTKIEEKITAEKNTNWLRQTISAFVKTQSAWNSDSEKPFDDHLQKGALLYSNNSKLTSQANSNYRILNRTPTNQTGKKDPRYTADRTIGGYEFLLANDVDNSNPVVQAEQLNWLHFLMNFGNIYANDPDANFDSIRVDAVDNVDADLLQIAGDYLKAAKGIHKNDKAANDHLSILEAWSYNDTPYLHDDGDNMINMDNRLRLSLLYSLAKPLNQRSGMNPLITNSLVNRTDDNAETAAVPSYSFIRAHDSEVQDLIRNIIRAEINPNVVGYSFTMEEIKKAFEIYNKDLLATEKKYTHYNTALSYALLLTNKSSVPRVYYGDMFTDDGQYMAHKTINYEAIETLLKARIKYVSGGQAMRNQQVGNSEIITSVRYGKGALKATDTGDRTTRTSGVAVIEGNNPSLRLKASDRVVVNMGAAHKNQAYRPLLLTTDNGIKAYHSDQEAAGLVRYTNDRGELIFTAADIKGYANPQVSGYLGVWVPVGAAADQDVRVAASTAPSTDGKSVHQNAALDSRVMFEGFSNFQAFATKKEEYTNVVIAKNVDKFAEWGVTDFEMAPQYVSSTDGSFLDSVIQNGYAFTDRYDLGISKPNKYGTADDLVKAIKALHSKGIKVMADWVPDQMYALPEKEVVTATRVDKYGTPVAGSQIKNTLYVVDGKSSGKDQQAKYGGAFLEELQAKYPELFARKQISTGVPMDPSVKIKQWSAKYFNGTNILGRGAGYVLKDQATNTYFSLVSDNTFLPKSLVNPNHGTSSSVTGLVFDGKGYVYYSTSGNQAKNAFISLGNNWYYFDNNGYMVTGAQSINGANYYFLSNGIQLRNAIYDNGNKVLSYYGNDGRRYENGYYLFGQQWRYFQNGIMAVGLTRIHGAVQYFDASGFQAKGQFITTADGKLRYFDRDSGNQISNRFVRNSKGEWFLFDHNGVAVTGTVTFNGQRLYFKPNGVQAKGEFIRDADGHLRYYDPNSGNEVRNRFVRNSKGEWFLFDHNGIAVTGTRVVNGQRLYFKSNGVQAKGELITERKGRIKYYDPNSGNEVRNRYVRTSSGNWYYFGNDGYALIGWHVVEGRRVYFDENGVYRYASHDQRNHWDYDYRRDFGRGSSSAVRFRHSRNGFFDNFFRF
# How it was run: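 Compound (50 µM) added to overnight S. mutans UA159 wild-type cultures; Gtfs collected and concentrated from supernatants, run on SDS-PAGE in duplicate; one gel Coomassie blue stained for protein levels.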
SMILES,inhibition [1],inhibition [2]
O=C(/C=C\c1ccc(O)cc1O)c1cccc(O)c1,Active,Active
O=C(/C=C/c1cc(O)c(O)cc1O)c1ccccc1O (stereo in doubt; 18c),Active,Active
O=C(/C=C/c1ccc(O)cc1O)c1ccc(O)cc1,Active,Active
O=C(/C=C\c1ccc(O)cc1O)c1ccc(O)cc1,Active,Active
O=C(/C=C/c1ccc(O)cc1O)c1cccc(O)c1 (stereo in doubt; 9a),Active,Active
